Assay results collected from several papers.
Protocols differ between the studies behind these lines.
Target: Prostaglandin G/H synthase 2 (PTGS2, Homo sapiens, UniProt P35354)
Read-out: enzyme activity
Action: inhibitor
Sequence (P35354 18-604, as in one of the studies): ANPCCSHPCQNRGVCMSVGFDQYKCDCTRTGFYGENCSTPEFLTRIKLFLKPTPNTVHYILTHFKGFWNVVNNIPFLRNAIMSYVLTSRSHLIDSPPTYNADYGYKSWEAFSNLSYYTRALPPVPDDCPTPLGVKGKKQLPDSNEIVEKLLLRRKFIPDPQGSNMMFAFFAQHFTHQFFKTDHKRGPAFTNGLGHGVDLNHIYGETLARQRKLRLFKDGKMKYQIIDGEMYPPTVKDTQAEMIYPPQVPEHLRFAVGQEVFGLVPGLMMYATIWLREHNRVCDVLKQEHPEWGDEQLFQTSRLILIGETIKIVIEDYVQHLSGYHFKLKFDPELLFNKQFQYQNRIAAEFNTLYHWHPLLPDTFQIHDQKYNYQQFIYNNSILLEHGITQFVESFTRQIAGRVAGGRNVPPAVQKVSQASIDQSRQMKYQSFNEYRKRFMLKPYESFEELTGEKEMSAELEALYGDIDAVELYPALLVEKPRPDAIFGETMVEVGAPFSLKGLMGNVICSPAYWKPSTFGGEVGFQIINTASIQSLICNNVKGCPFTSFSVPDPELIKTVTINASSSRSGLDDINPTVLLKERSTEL

C[C@H](C(=O)N[C@H]1COc2ccccc2[C@@H]1S(C)(=O)=O)c1ccc(F)cc1
inhibition (10 µM): -27%

Clc1ccc2c(C3CCN(CCc4c[nH]c5ccccc45)CC3)c[nH]c2c1
inhibition (10 µM): 79%

COc1ccc(-c2ccc(N)cc2-c2nc3ccccc3s2)cc1
inhibition (absorbance; 10 µM): 10.3%

c1ccc(C(NCCNC(c2ccccc2)c2ccccc2)c2ccccc2)cc1
inhibition (10 µM): 0%

Nc1ncc(-c2nc(N3CCOCC3)nc(N3CCOCC3)n2)c(C(F)F)n1
remaining activity (10 µM): 99%

O=C(Nc1cccnn1)N1CCN([C@@H]2CCOc3cc(C(F)(F)F)ccc32)CC1
inhibition (20 µM): -2%

NS(=O)(=O)c1ccc(-c2ncccc2-c2nc3ccccc3s2)cc1
inhibition (absorbance; 10 µM): 88.5%

Cc1ncc(C)n2nc(/C=C/c3nc(N4CCCC4)cc(N4CCOCC4)n3)nc12
inhibition (10 µM): 0%

Cc1ccc(-c2nc3ccccc3s2)c(-c2ccc(S(C)(=O)=O)cc2)c1
inhibition (absorbance; 10 µM): 72%

COCc1c(-c2cc3cc(C)cc(OC)c3s2)c2c(N)ncnn2c1CN1CCNC(=O)C1
inhibition (10 µM): 6%
